Results reported in ChEMBL document CHEMBL5579803, “α-Amino bisphosphonate triazoles serve as GGDPS inhibitors” (Bioorg Med Chem Lett, 2024).
The source made the active and inactive calls.

Key:
[1] = molecular target: T1, Geranylgeranyl pyrophosphate synthase (Homo sapiens, UniProt O95749); experiment: Inhibition of GGDPS (unknown origin) using recombinant enzyme by enzyme assay
T1 sequence (O95749 whole entry): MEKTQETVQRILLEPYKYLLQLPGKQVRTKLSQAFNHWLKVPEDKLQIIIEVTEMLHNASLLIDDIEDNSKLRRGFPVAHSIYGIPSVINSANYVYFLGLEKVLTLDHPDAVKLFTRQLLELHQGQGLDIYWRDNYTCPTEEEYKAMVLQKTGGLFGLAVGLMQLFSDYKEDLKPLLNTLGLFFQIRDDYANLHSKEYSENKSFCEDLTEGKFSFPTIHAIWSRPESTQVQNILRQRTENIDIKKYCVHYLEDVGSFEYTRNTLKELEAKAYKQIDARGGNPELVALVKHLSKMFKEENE

[2] = molecular target: T2, Geranylgeranyl pyrophosphate synthase (Homo sapiens) (UniProt O95749); experiment: Inhibition of GGDPS (unknown origin) using uRAP1a as substrate in RPMI-8226 cells by measuring lowest effective concentration by measuring unmodified Rap1a by immunoblot based ELISA analysis; type: cell-based
T2 sequence (whole entry): T1 sequence (O95749 whole entry)
Procedure, shortened: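 Lowest effective concentration in RPMI-8226 cells after 48 h exposure. It is defined as the lowest level giving both a visible unprenylated Rap1a band on immunoblot (β-tubulin loading control) and a statistically significant rise (p<0.05, t-test vs untreated cells) in intracellular lambda light chain by ELISA. Based on n=3 independent experiments.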

[3] = molecular target: T2, Geranylgeranyl pyrophosphate synthase (Homo sapiens); experiment: Inhibition of GGDPS (unknown origin) using uRAP1a as substrate in RPMI-8226 cells assessed as disruption of geranylgeranylation by measuring unmodified Rap1a at 0.5 uM incubated for 48 hrs by immunoblot analysis; type: cell-based
Procedure, shortened: (§1)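 RPMI-8226 myeloma cells exposed 48 h to varying test concentrations, with lovastatin (10 μM) as positive control. Lysates were immunoblotted with an antibody that recognises only unprenylated Rap1a, with β-tubulin as loading control. Gels are representative of three independent studies.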

[4] = molecular target: T2, Geranylgeranyl pyrophosphate synthase (Homo sapiens); experiment: Inhibition of GGDPS (unknown origin) using uRAP1a as substrate in RPMI-8226 cells assessed as disruption of geranylgeranylation by measuring unmodified Rap1a at […] incubated for 48 hrs by immunoblot analysis; type: cell-based; settings: dose 0.25 µM
[5] = molecular target: T2, Geranylgeranyl pyrophosphate synthase (Homo sapiens); experiment: Inhibition of GGDPS (unknown origin) using uRAP1a as substrate in RPMI-8226 cells assessed as disruption of geranylgeranylation by measuring unmodified Rap1a at 10 uM incubated for 48 hrs by immunoblot analysis; type: cell-based
Procedure, shortened: as §1

Compound | IC50 [1] [nM] | MEC [2] [µM] | inhibition [3] | inhibition [4] | inhibition [5]
CC(C)=CCC/C(C)=C\CCn1cc(CC(N)(P(=O)(O)O)P(=O)(O)O)nn1 | 49.4 | 0.25 |  |  | 
CC(C)=CCC/C(C)=C/CCn1cc(CC(N)(P(=O)(O)O)P(=O)(O)O)nn1 | 52.1 | 1 |  |  | 
CC(C)=CCCC(C)=CCn1cc(CC(N)(P(=O)(O)O)P(=O)(O)O)nn1 | 3760 | 0.5 | Active |  | 
CC(C)=CCC/C(C)=C/CCn1cc(CC(P(=O)(O)O)P(=O)(O)O)nn1 |  | 0.03 |  |  | 
CC(C)=CCC/C(C)=C\Cn1cc(CC(N)(P(=O)(O)O)P(=O)(O)O)nn1 | 270 | 0.25 |  | Active | 
CC(C)=CCC/C(C)=C/Cn1cc(CC(N)(P(=O)(O)O)P(=O)(O)O)nn1 | > 100000 |  |  |  | inactive
